Published values of several laboratories.
Each line is one published result; the experiments were not run side by side.
Target: Myosin-IIIa (MYO3A, Homo sapiens, UniProt Q8NEV4)

| Compound | test | setting | remaining binding [%] |
| --- | --- | --- | --- |
| FC(F)(F)Oc1cccc(-c2cnc3ccc(-c4ccncc4)nn23)c1 | cell-free assay, competition with immobilised ligand | 5 µM | 82 |
| O=C(Nc1c[nH]nc1C(=O)NC1CCNCC1)c1cc(F)cc(F)c1 | binding, competition with immobilised ligand | 1 µM | 94 |
| C=CC(=O)N1CCC(C(=O)NCC(=O)N2CCN(c3nc(-c4cnc(N)nc4C(F)F)nc(N4CCOCC4)n3)CC2)CC1 | binding, competition with immobilised ligand | 1 µM | 100 |
| Cc1cnc(Nc2ccc(C(=O)N3CCC(N4CCCC4)CC3)cc2)nc1-c1cc2ccccc2s1 | binding, competition with immobilised ligand | 1 µM | 85 |
| c1cnn2ncc(-c3ccnc(N4CCC45COC5)n3)c2c1 | binding | 1 µM | 55 |
| O=C(NS(=O)(=O)c1ccc(NCC2CCOCC2)c([N+](=O)[O-])c1)c1ccc(N2CCN(Cc3ccc(C(F)(F)F)cc3-c3ccc(Cl)cc3)CC2)cc1Oc1cnc2[nH]ccc2c1 | cell-free assay, competition with immobilised ligand | 1 µM | 85 |
| O=C(c1ccc(Nc2nccc(-c3cc4ccccc4s3)n2)cc1)N1CCC(N2CCCC2)CC1 | binding, competition with immobilised ligand | 1 µM | 100 |
| C[C@@H]1CCN(c2nccc(-c3cnn4ncccc34)n2)C1 | binding | 1 µM | 100 |
| COc1cnc(Nc2cccc(S(N)(=O)=O)c2)nc1N1CCN(c2ccccc2)C(=O)C1 | binding, competition with immobilised ligand | 1 µM | 100 |
| CCC(=O)N[C@H]1CC[C@@H](C(=O)N(C)c2ccc(-c3nc4ccccc4o3)cc2)C1 | cell-free assay, competition with immobilised ligand | 1 µM | 100 |
| CN(C)c1nccc(-c2cnc3ncccn23)n1 | binding | 1 µM | 90 |
| C[C@@H]1CN(c2cc(-c3nn(C)c4ccc(OC5(C)CC5)cc34)ncn2)C[C@H](C)O1 | cell-free assay, competition with immobilised ligand | 1 µM | 100 |
| COc1ncc2cc3ccccc3nc2c1C#N | binding, competition with immobilised ligand | 5 µM | 100 |
| CC1CCCN1c1nccc(-c2cnn3ncccc23)n1 (stereo not drawn) | binding | 1 µM | 100 |
| FC(F)(F)c1ccc2c(c1)nc(-c1cccnc1)n2C1CC1 | cell-free assay, competition with immobilised ligand | 1 µM | 100 |
| CCN1CCN(Cc2ccc(C(=O)Nc3ccc(C)c(Oc4ccc5c(c4)CC(=O)N5)c3)cc2C(F)(F)F)CC1 | binding, competition with immobilised ligand | 1 µM | 100 |
| c1ccc(N2CCN(Cc3nc4ccccc4[nH]3)CC2)nc1 | binding, competition with immobilised ligand | 1 µM | 100 |
| Cc1cnn2ncc(-c3ccnc(N(C)C)n3)c2c1 | binding | 1 µM | 100 |
| O=C(c1ccc(Nc2ncc(Cl)c(-c3ccc(Cl)s3)n2)cc1)N1CCC(N2CCCC2)CC1 | binding, competition with immobilised ligand | 1 µM | 81 |
| COc1ccnn2ncc(-c3ccnc(N(C)C)n3)c12 | binding | 1 µM | 96 |
| CS(=O)(=O)c1cc(C2(NC(=O)c3cncc4c3cnn4-c3ccc(F)cc3)CC2)ccn1 | cell-free assay, competition with immobilised ligand | 1 µM | 85 |
